# From article PMC7688529 (British Journal of Clinical Pharmacology, 2020)
# Like-named read-outs stand apart in the source and are kept apart here.
# What was measured:
# [1] = format: in vivo, human; conditions: for Ratio of geometric means (treatment A/B; 90% CI) of AUC0‐t / Ratio of geometric means (treatment A/B; 90% CI) of AUC0‐∞ / Ratio of geometric means (treatment A/B; 90% CI) of Cmax: FDC‐2 vs free combination (EU‐sourced tadalafil); for CVw of AUC0‐t / CVw of AUC0‐∞ / CVw of Cmax: FDC‐2 vs free combination, intrasubject coefficient of variation; for Cmax: Treatment A FDC (FDC‐2, 10 mg/40 mg), single dose, fasted, healthy subjects; for Cmax / half-life / AUC: geometric mean (95% CI)
# In short: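 Healthy subjects randomized to A/B or B/A. Single oral dose: 10 mg/40 mg FDC, or macitentan 10 mg plus 2 × 20 mg EU-sourced tadalafil. Fasted ≥10 h pre- to 4 h post-dose. Blood (K3EDTA) from predose to 216 h; spun ~1500 g, 10 min, 4 ± 2°C; stored ≤ −75°C, light-protected. LC-MS/MS with isotope-labelled standards. Geometric mean ratios (90% CI) and CVw from mixed-effects model.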
# [2] = format: in vivo, human; conditions: for CVw of AUC0‐t / CVw of AUC0‐∞ / CVw of Cmax: intrasubject coefficient of variation; for Tmax: median (range)
# In short: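 Healthy subjects; randomized crossover; single oral fasted dose of the 10 mg/40 mg macitentan/tadalafil FDC vs a free combination with US-sourced tadalafil; evaluated per group. Fluids withheld 1 h pre- to 1 h post-dose; observation 216–288 h. Macitentan/ACT-132577 by LC-MS/MS after acetonitrile/ethanol protein precipitation; tadalafil by LC-MS/MS after tert-butyl methyl ether extraction. Geometric mean ratios with 90% CI and intrasubject variability from a mixed-effects model.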
# [3] = Stability in human plasma samples; format: physicochemical
# [4] = Study AC‐077‐101: safety and tolerability evaluation; format: in vivo, human; conditions: both studies AC‐077‐101 and AC‐077‐103; administered as FDC product or as a free combination
# [5] = Treatment B free combination (EU‐sourced tadalafil), median (range)
# [6] = human, plasma, oral, t1/2, Treatment A FDC (FDC‐2)
# [7] = human, plasma, oral, t1/2, Treatment B free combination (EU‐sourced tadalafil)
# [8] = Group 1, FDC‐1 vs free combination (US‐sourced tadalafil)
# [9] = Group 1, FDC‐1 vs free combination
# [10] = Group 2, FDC‐2 vs free combination (US‐sourced tadalafil)
# [11] = Group 2, FDC‐2 vs free combination
# [12] = human, plasma, oral, Group 1, Treatment A FDC‐1 (macitentan/tadalafil 10 mg/40 mg), single dose, fasted, healthy subjects, geometric mean (95% CI)
# [13] = human, plasma, oral, Group 2, Treatment B free combination (US‐sourced tadalafil), geometric mean (95% CI)
# [14] = human, plasma, oral, t1/2, Group 1, Treatment B free combination (US‐sourced tadalafil), geometric mean (95% CI)
# [15] = human, plasma, oral, t1/2, Group 2, Treatment A FDC‐2, geometric mean (95% CI)
# [16] = human, plasma, oral, t1/2, Group 2, Treatment B free combination (US‐sourced tadalafil), geometric mean (95% CI)
# [17] = human, plasma, oral, tmax, Group 1, Treatment A FDC‐1
# [18] = human, plasma, oral, tmax, Group 1, Treatment B free combination (US‐sourced tadalafil)
# [19] = human, plasma, oral, tmax, Group 2, Treatment A FDC‐2
# [20] = human, plasma, oral, tmax, Group 2, Treatment B free combination (US‐sourced tadalafil)
# [21] = human, plasma, oral, t1/2, Group 1, Treatment A FDC‐1, geometric mean (95% CI)
smiles,measurement,setting,value
NS(=O)(=O)Nc1ncnc(OCCOc2ncc(Br)cn2)c1-c1ccc(Br)cc1 [ACT‐132577],Ratio of geometric means (treatment A/B; 90% CI) of AUC0‐t,[1],"0.9970 (0.9651, 1.0300)"
same,Ratio of geometric means (treatment A/B; 90% CI) of AUC0‐∞,[1],"0.9936 (0.9619, 1.0264)"
same,Ratio of geometric means (treatment A/B; 90% CI) of Cmax,[1],"1.0198 (0.9819, 1.0591)"
same,CVw of AUC0‐t,[1],7.93%
same,CVw of AUC0‐∞,[1],7.91%
same,CVw of Cmax,[1],9.24%
same,Tmax,[1]; [5],48.00 (24.0–72.1) h
same,Tmax,"[1]; human, plasma, oral",48 h
same,Cmax,"[1]; human, plasma, oral",163 ng/mL
same,half-life,[1]; [6],49.4 h
same,half-life,[1]; [7],50.4 h
same,Geometric means ratio (treatment A/B; 90% CI) of AUC0‐t,[2]; [8],"0.9826(0.9550, 1.0110)"
same,Geometric means ratio (treatment A/B; 90% CI) of AUC0‐∞,[2]; [8],"0.9836(0.9572, 1.0107)"
same,Geometric means ratio (treatment A/B; 90% CI) of Cmax,[2]; [8],"0.9935 (0.9616, 1.0264)"
same,CVw of AUC0‐t,[2]; [9],9.03%
same,CVw of AUC0‐∞,[2]; [9],8.61%
same,CVw of Cmax,[2]; [9],10.32%
same,AUC higher after FDC‐2 than after free combination,[2]; Group 2,~9%
same,Cmax higher after FDC‐2 than after free combination,[2]; Group 2,approximately 10%
same,Geometric means ratio (treatment A/B; 90% CI) of AUC0‐t,[2]; [10],"1.0925 (1.0545, 1.1319)"
same,Geometric means ratio (treatment A/B; 90% CI) of AUC0‐∞,[2]; [10],"1.0884 (1.0502, 1.1281)"
same,Geometric means ratio (treatment A/B; 90% CI) of Cmax,[2]; [10],"1.0983 (1.0470, 1.1520)"
same,CVw of AUC0‐t,[2]; [11],11.20%
same,CVw of AUC0‐∞,[2]; [11],11.31%
same,CVw of Cmax,[2]; [11],15.15%
same,Cmax,[2]; [12],158 ng/mL
same,Cmax,[2]; [13],150 ng/mL
same,half-life,[2]; [14],48.5 h
same,half-life,[2]; [15],50.5 h
same,half-life,[2]; [16],50.3 h
same,Tmax,[2]; [17],48 h
same,Tmax,[2]; [18],48 h
same,Tmax,[2]; [19],48 h
same,Tmax,[2]; [20],48 h
same,stability in plasma samples at room‐temperature,[3],at least 3 days
same,"stability in plasma samples, freeze/thaw cycles",[3],at least 3 freeze/thaw cycles
same,"stability in plasma samples, storage at −20°C",[3],≥ 36 months
"CCCNS(=O)(=O)Nc1ncnc(OCCOc2ncc(Br)cn2)c1-c1ccc(Br)cc1 [Macitentan, macitentan]",Ratio of geometric means (treatment A/B; 90% CI) of AUC0‐t,[1],"1.0038 (0.9677, 1.0413)"
same,Ratio of geometric means (treatment A/B; 90% CI) of AUC0‐∞,[1],"1.0015 (0.9675, 1.0367)"
same,Ratio of geometric means (treatment A/B; 90% CI) of Cmax,[1],"1.0608 (1.0014, 1.1238)"
same,CVw of AUC0‐t,[1],8.94%
same,CVw of AUC0‐∞,[1],8.42%
same,CVw of Cmax,[1],14.10%
same,Tmax,[1]; [5],9.00 (4.2–24.0) h
same,Tmax,"[1]; human, plasma, oral",9 h
same,AUC,"[1]; human, plasma, oral, AUC0‐t, Treatment A FDC (FDC‐2)",5810 ng·h/mL
same,AUC,"[1]; human, plasma, oral, AUC0‐t, Treatment B free combination (EU‐sourced tadalafil)",5790 ng·h/mL
same,AUC,"[1]; human, plasma, oral, AUC0‐∞, Treatment A FDC (FDC‐2)",5890 ng·h/mL
same,AUC,"[1]; human, plasma, oral, AUC0‐∞, Treatment B free combination (EU‐sourced tadalafil)",5880 ng·h/mL
same,Cmax,"[1]; human, plasma, oral",175 ng/mL
same,half-life,[1]; [6],16.1 h
same,half-life,[1]; [7],16.1 h
same,Geometric means ratio (treatment A/B; 90% CI) of AUC0‐t,[2]; [8],"0.9815 (0.9527, 1.0113)"
same,Geometric means ratio (treatment A/B; 90% CI) of AUC0‐∞,[2]; [8],"0.9818 (0.9537, 1.0109)"
same,Geometric means ratio (treatment A/B; 90% CI) of Cmax,[2]; [8],"1.0045 (0.9631, 1.0478)"
same,CVw of AUC0‐t,[2]; [9],9.54%
same,CVw of AUC0‐∞,[2]; [9],9.31%
same,CVw of Cmax,[2]; [9],13.50%
same,AUC higher after FDC‐2 than after free combination,[2]; Group 2,approximately 10%
same,Cmax higher after FDC‐2 than after free combination,[2]; Group 2,approximately 19%
same,Geometric means ratio (treatment A/B; 90% CI) of AUC0‐t,[2]; [10],"1.1014 (1.0652, 1.1389)"
same,Geometric means ratio (treatment A/B; 90% CI) of AUC0‐∞,[2]; [10],"1.0981 (1.0641, 1.1332)"
same,Geometric means ratio (treatment A/B; 90% CI) of Cmax,[2]; [10],"1.1901 (1.1374, 1.2451)"
same,CVw of AUC0‐t,[2]; [11],10.80%
same,CVw of AUC0‐∞,[2]; [11],10.16%
same,CVw of Cmax,[2]; [11],14.64%
same,AUC,"[2]; human, plasma, oral, AUC0‐t, Group 1, Treatment A FDC‐1, geometric mean (95% CI)",4320 ng·h/mL
same,AUC,"[2]; human, plasma, oral, AUC0‐t, Group 1, Treatment B free combination (US‐sourced tadalafil), geometric mean (95% CI)",4400 ng·h/mL
same,AUC,"[2]; human, plasma, oral, AUC0‐t, Group 2, Treatment A FDC‐2, geometric mean (95% CI)",4740 ng·h/mL
same,AUC,"[2]; human, plasma, oral, AUC0‐t, Group 2, Treatment B free combination (US‐sourced tadalafil), geometric mean (95% CI)",4300 ng·h/mL
same,AUC,"[2]; human, plasma, oral, AUC0‐∞, Group 1, Treatment A FDC‐1, geometric mean (95% CI)",4430 ng·h/mL
same,AUC,"[2]; human, plasma, oral, AUC0‐∞, Group 1, Treatment B free combination (US‐sourced tadalafil), geometric mean (95% CI)",4510 ng·h/mL
same,AUC,"[2]; human, plasma, oral, AUC0‐∞, Group 2, Treatment A FDC‐2, geometric mean (95% CI)",4830 ng·h/mL
same,AUC,"[2]; human, plasma, oral, AUC0‐∞, Group 2, Treatment B free combination (US‐sourced tadalafil), geometric mean (95% CI)",4390 ng·h/mL
same,Cmax,[2]; [12],169 ng/mL
same,Cmax,[2]; [13],163 ng/mL
same,half-life,[2]; [21],13.8 h
same,half-life,[2]; [14],14 h
same,half-life,[2]; [15],13.8 h
same,half-life,[2]; [16],14.4 h
same,Tmax,[2]; [17],9 h
same,Tmax,[2]; [18],9 h
same,Tmax,[2]; [19],9 h
same,Tmax,[2]; [20],9 h
same,tolerability,[4],well tolerated
same,stability in plasma samples at room‐temperature,[3],at least 3 days
same,"stability in plasma samples, freeze/thaw cycles",[3],at least 3 freeze/thaw cycles
same,"stability in plasma samples, storage at −20°C",[3],≥ 36 months
"CN1CC(=O)N2[C@H](c3ccc4c(c3)OCO4)c3[nH]c4ccccc4c3C[C@@H]2C1=O [Tadalafil, tadalafil]",Ratio of geometric means (treatment A/B; 90% CI) of AUC0‐t,[1],"1.0040 (0.9584, 1.0517)"
same,Ratio of geometric means (treatment A/B; 90% CI) of AUC0‐∞,[1],"1.0047 (0.9591, 1.0525)"
same,Ratio of geometric means (treatment A/B; 90% CI) of Cmax,[1],"0.9015 (0.8413, 0.9661)"
same,CVw of AUC0‐t,[1],11.35%
same,CVw of AUC0‐∞,[1],11.34%
same,CVw of Cmax,[1],16.96%
same,Tmax,[1]; [5],1.75 (1.0–5.0) h
same,Cmax,"[1]; human, plasma, oral",539 ng/mL
same,half-life,[1]; [6],23.3 h
same,half-life,[1]; [7],22.6 h
same,Tmax,"[1]; human, plasma, oral, tmax, Treatment A FDC (FDC‐2), median (range)",2 h
same,lower bound of the 90% CI of the geometric mean ratio of Cmax,"[2]; FDC‐1 vs free combination, bioequivalence limits 0.8000–1.2500",0.7167
same,AUC lower after FDC‐1 than after free combination,[2]; Group 1,~8%
same,Cmax lower after FDC‐1 than after free combination,[2]; Group 1,approximately 24%
same,Geometric means ratio (treatment A/B; 90% CI) of AUC0‐t,[2]; [8],"0.9151 (0.8687, 0.9639)"
same,Geometric means ratio (treatment A/B; 90% CI) of AUC0‐∞,[2]; [8],"0.9172 (0.8707, 0.9662)"
same,Geometric means ratio (treatment A/B; 90% CI) of Cmax,[2]; [8],"0.7588 (0.7167, 0.8034)"
same,CVw of AUC0‐t,[2]; [9],16.71%
same,CVw of AUC0‐∞,[2]; [9],16.70%
same,CVw of Cmax,[2]; [9],18.38%
same,t1/2,"[2]; Group 1, Treatment B free combination (US‐sourced tadalafil), geometric mean (95% CI)","18.066 (16.472, 19.815) h"
same,Tmax,"[2]; Group 1, Treatment B free combination (US‐sourced tadalafil)",3.00 (1.0–5.0) h
same,Geometric means ratio (treatment A/B; 90% CI) of AUC0‐t,[2]; [10],"0.9764 (0.9293, 1.0259)"
same,Geometric means ratio (treatment A/B; 90% CI) of AUC0‐∞,[2]; [10],"0.9765 (0.9293, 1.0260)"
same,Geometric means ratio (treatment A/B; 90% CI) of Cmax,[2]; [10],"0.9576 (0.9063, 1.0118)"
same,CVw of AUC0‐t,[2]; [11],16.01%
same,CVw of AUC0‐∞,[2]; [11],16.02%
same,CVw of Cmax,[2]; [11],17.86%
same,Cmax,[2]; [12],385 ng/mL
same,Cmax,[2]; [13],490 ng/mL
same,half-life,[2]; [21],18.4 h
same,half-life,[2]; [15],18.1 h
same,half-life,[2]; [16],18.5 h
same,Tmax,[2]; [17],4 h
same,Tmax,[2]; [18],~3 h
same,Tmax,[2]; [19],3 h
same,Tmax,[2]; [20],3 h
same,tolerability,[4],well tolerated
same,stability in plasma samples at room‐temperature,[3],at least 6 hours
same,"stability in plasma samples, freeze/thaw cycles",[3],≥ 3 freeze/thaw cycles
